For experiment [1], the system named is Mus musculus. Nature of the experiment: Compound was tested for its ability to induce salivation in mice upon subcutaneous administration. It counts as functional. The following applies: sc. In outline:
(§1)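 Mice dosed sc, scored just before the 30-min postdrug grid-shock test. Salivation or tremor rated 0–3 per animal. Scores multiplied by number of mice, summed per group (n = 10), and expressed as % of maximum sum (30). ED50 derived.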

The subject of experiment [2] is Mus musculus. Nature of the experiment: Compound was tested for its ability to induce tremors in mice subcutaneous administration. It counts as functional. The following applies: sc. In outline:
as §1

Experiment [3] deals with T1, Muscarinic acetylcholine receptor M5 (Homo sapiens, UniProt P08912).
T1 sequence (P08912 whole entry): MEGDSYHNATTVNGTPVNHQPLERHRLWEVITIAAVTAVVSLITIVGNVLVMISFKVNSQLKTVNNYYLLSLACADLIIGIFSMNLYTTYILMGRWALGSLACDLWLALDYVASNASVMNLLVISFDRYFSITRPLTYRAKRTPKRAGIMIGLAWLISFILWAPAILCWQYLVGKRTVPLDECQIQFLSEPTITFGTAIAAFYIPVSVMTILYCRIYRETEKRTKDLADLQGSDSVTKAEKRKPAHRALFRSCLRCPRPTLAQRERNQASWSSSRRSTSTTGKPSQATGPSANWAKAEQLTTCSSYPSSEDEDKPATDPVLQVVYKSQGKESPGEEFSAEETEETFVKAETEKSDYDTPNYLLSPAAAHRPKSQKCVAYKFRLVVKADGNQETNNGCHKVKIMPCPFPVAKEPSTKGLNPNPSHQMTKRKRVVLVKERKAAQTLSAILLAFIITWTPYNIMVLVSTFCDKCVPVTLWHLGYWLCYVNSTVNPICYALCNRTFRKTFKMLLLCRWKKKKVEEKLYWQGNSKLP
Nature of the experiment: Compound was evaluated for its ability to displace [3H]- N-methyl-scopolamine ([3H]NMS) binding to cloned CHO cell lines expressing Muscarinic acetylcholine receptor M5. Type of experiment: cell-based.

In experiment [4] the target is Muscarinic acetylcholine receptor M3 (Homo sapiens, UniProt P20309). Nature of the experiment: Compound was evaluated for its ability to displace [3H]N-methylscopolamine ([3H]NMS) binding to cloned CHO cell lines expressing Muscarinic acetylcholine receptor M3. Type of experiment: cell-based.
In experiment [5] the target is T2, Muscarinic acetylcholine receptor M1 (Homo sapiens, UniProt P11229).
T2 sequence (P11229 whole entry): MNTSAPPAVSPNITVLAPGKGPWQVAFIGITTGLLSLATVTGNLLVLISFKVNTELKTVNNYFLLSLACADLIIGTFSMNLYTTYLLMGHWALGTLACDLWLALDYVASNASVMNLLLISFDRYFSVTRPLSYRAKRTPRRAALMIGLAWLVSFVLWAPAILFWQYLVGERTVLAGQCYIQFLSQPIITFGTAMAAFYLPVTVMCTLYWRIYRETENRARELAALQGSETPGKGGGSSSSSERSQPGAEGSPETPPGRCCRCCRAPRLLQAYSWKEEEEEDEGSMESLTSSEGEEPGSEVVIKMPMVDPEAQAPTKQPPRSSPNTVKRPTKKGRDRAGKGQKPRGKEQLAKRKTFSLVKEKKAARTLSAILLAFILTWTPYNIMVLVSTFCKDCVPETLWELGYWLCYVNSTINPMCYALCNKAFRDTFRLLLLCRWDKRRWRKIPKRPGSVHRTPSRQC
Nature of the experiment: (§2) Compound was evaluated for its ability to displace [3H]N-methylscopolamine ([3H]NMS) binding to cloned CHO cell lines expressing Muscarinic acetylcholine receptor M1. Type of experiment: cell-based.

Experiment [6] deals with T3, Muscarinic acetylcholine receptor M2 (Homo sapiens, UniProt P08172).
T3 sequence (P08172 whole entry): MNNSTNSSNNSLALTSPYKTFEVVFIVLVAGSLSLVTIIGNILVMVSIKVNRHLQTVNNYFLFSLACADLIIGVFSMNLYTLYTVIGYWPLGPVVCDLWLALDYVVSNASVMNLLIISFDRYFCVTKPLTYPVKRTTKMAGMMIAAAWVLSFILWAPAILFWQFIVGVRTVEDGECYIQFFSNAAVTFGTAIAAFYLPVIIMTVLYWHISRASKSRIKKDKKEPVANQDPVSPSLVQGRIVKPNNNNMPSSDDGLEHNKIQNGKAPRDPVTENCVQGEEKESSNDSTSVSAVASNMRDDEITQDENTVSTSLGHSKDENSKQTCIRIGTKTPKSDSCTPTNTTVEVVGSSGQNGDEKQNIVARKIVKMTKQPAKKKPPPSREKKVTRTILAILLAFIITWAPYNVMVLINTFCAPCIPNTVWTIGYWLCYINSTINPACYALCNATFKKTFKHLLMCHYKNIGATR
Nature of the experiment: Compound was evaluated for its ability to displace [3H]- N-methyl-scopolamine ([3H]NMS) binding to cloned CHO cell lines expressing Muscarinic acetylcholine receptor M2. It counts as cell-based.

The target of experiment [7] is T4, Muscarinic acetylcholine receptor M4 (Homo sapiens, UniProt P08173).
T4 sequence (P08173 whole entry): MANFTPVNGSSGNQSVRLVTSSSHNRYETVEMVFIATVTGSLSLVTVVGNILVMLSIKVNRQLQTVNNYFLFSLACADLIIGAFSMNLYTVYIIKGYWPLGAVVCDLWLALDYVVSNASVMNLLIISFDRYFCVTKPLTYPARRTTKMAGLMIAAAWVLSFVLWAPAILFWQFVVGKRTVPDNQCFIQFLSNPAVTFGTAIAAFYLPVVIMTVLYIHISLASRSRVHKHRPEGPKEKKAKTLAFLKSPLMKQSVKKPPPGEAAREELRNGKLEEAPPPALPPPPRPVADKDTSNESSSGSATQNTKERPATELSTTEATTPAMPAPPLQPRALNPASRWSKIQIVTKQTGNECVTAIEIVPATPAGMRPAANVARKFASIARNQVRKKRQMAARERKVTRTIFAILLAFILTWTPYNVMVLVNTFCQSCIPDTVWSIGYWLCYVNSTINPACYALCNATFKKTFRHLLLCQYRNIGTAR
Nature of the experiment: Compound was evaluated for its ability to displace [3H]- N-methyl-scopolamine ([3H]-NMS) binding to cloned CHO cell lines expressing Muscarinic acetylcholine receptor M4. It counts as cell-based.

For experiment [8], the system named is Mus musculus. Nature of the experiment: In vivo antinociceptive activity was measured using mouse grid shock (MGS) assay in mice upon subcutaneous administration. Type of experiment: functional. The following applies: sc. In outline:
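Mice dosed sc by body weight, then shocked via stainless steel grid floor 30 min later. Vocalization detected acoustically. Percent increase in latency = (postdrug − predrug)/(cutoff − predrug) × 100 per animal, averaged per dose. Ten mice per dose and for controls. ED50 derived.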

For experiment [9], the target named is Muscarinic acetylcholine receptor. Nature of the experiment: In vitro Binding affinity was measured on Muscarinic acetylcholine receptor on rat brain membranes using [3H]oxotremorine-M. Set-up: species or system Membrane. In outline: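 Rat brain homogenate washed by 40000g centrifugation and resuspended in Hepes pH 7.4. Incubated with 1.0 nM (final) [3H]Oxo-M for 30 min at 25 °C. […] Filtered on glass fiber, washed with ice-cold buffer, scintillation counted. IC50 from at least four concentrations in triplicate, Hill equation.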

In experiment [10] the target is T2, Muscarinic acetylcholine receptor M1. The description is as §2. Type of experiment: cell-based. In outline:
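Membranes from CHO cells expressing cloned m1 receptor, prepared in 20 mM sodium phosphate pH 7.4 (200g spin, then 40000g for 45 min at 4 °C; stored −80 °C). 23–45 μg protein incubated with [3H]NMS (5 nM as added) and test compound for 2 h. WGA-coated SPA beads added, counted after a further 2 h.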
The source holds these as a separate data set.

The target of experiment [11] is Muscarinic acetylcholine receptor. Nature of the experiment: In vitro Binding affinity was measured against Muscarinic acetylcholine receptor on rat brain membranes using [3H]oxotremorine-M.

Chain of Muscarinic acetylcholine receptor M3 (P20309 whole entry): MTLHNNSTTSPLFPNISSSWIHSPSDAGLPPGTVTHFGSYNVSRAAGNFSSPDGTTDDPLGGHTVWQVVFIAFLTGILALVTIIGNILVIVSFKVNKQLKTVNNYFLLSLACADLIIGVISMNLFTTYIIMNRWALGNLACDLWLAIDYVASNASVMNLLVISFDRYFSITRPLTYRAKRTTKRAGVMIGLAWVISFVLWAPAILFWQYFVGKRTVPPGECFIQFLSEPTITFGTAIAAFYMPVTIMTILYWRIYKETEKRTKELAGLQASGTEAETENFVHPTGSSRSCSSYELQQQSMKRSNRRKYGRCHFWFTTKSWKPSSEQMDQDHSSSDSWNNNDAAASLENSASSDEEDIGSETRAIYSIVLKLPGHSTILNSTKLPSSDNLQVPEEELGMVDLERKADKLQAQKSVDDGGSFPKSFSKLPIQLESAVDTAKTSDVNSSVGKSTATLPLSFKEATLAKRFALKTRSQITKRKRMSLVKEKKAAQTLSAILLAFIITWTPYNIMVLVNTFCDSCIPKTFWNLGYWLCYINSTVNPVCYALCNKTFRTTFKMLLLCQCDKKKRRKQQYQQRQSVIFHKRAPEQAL

For `CN1CCC2=C(C1)c1nsnc1SC2`, the ED50 with Mus musculus [1] was 13 mg/kg; in the experiment on Mus musculus [2], greater than 30 mg/kg; in the experiment with Mus musculus [8], 10.4 mg/kg. The IC50 in experiment [3] was found to be 23 µM; in [4], 9.7 µM; in experiment [5], 20.5 µM; in experiment [6] it was 2.2 µM; in experiment [7] it was 14.5 µM; in experiment [9], 0.0278 µM.

For the compound `c1cc2nsnc2c2c1CCNC2`, the ED50 in the experiment with Mus musculus [1] amounted to 5.1 mg/kg; in the experiment with Mus musculus [2] it was 6.4 mg/kg; in the experiment on Mus musculus [8] it was 4.4 mg/kg. Moreover, the IC50 in [3] amounted to 100 µM; in [4], 100 µM; in [5] it was 100 µM; in experiment [6] it was 6.7 µM; in [7], 100 µM; in experiment [9], 0.0445 µM.

As for `CSc1nsnc1C1=CCCN(C)C1`, the 50% inhibitory concentration (IC50) was 1.8 µM in experiment [10]; 2.1 µM in experiment [3]; 1.6 µM in experiment [4]; 0.48 µM in [6]; 1.2 µM in [7]; 0.0045 µM in experiment [9]. Besides, the results for the ED50 in the experiment with Mus musculus [1], with Mus musculus [2] and with Mus musculus [8] were 6 mg/kg, greater than 10 mg/kg and 4 mg/kg, respectively.

Take `C1Cc2sc3nsnc3c2CN1`: the ED50 with Mus musculus [1] was determined as 8.8 mg/kg; in the experiment on Mus musculus [2], 15.8 mg/kg; in the experiment on Mus musculus [8], 4.6 mg/kg. This compound also gave an IC50 in [9] of 0.0355 µM.

Consider `CSc1nsnc1C1=CCCNC1`, for which the ED50 turned out to be 7.4 mg/kg with Mus musculus [1], 4.5 mg/kg in the experiment on Mus musculus [2] and 1.8 mg/kg in the experiment with Mus musculus [8]. Besides, in [9], the IC50 was 0.0076 µM.

As to `CSc1nsnc1C1=C(C)CCN(C)C1`, the ED50 in the experiment on Mus musculus [1], in the experiment with Mus musculus [2] and with Mus musculus [8] was greater than 30 mg/kg in each case. Moreover, the IC50 in experiment [3] is 100 µM; in experiment [4], greater than 100 µM; in [5] it was greater than 100 µM; in [6], 100 µM; in experiment [7], greater than 100 µM; in [9], greater than 0.5 µM.

Consider `COC(=O)C1=CCCN(C)C1` [ARECOLINE], for which the ED50 in the experiment on Mus musculus [1] came out at 15 mg/kg; in the experiment with Mus musculus [2], 15 mg/kg; in the experiment with Mus musculus [8], 16 mg/kg.

Consider `O=C1CCCN1CC#CCN1CCCC1` [OXOTREMORINE], for which the figures for the ED50 in the experiment on Mus musculus [1], with Mus musculus [2] and with Mus musculus [8] were 0.2 mg/kg, 0.2 mg/kg and 0.038 mg/kg, respectively. Moreover, the IC50 in [3] stood at 8 µM; in [4], 17 µM; in [5] it was 9 µM; in experiment [6], 0.4 µM; in experiment [11], 0.005 µM; in experiment [7], 5 µM.

Values taken from ChEMBL document CHEMBL1131636, “Conformationally constrained analogues of the muscarinic agonist 3-(4-(methylthio)-1,2,5-thiadiazol-3-yl)-1,2,5,6-tetrahydro-1-methylpyr idine. Synthesis, receptor affinity, and antinociceptive activity” (J Med Chem, 1998).
